Reference: ChEMBL document CHEMBL4041511, “Synthesis of coumaperine derivatives: Their NF-κB inhibitory effect, inhibition of cell migration and their cytotoxic activity” (Eur J Med Chem, 2017)
≈ marks a conversion by molar mass, not a printed value. Calls of active or inactive are those of the source. The calls are words filed in the database; no cut-off is given here.

Tests used:
Homo sapiens [1] = species on record: Homo sapiens; test: Inhibition of NF-kappaB in human L428 cells after 2 hrs by luciferase reporter gene assay; format: cell-based
Outline: (§1)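 L428 cells stably carrying NF-κB-luciferase reporter (kept in 500 µg/ml G418), 10⁶ per well in 1 ml medium with DMSO solvent and compound (10-50 μg/ml) for 2 h, triplicate wells. Lysates assayed for luciferase, luminescence normalized to Bradford protein. Solvent control = 100%; Nuphar extract positive control; mean and SD of three independent experiments.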

Homo sapiens [2] = species on record: Homo sapiens; test: Inhibition of NF-kappaB in human L428 cells at 30 ug/ml after 2 hrs by luciferase reporter gene assay relative to control; format: cell-based; outline: as §1
Homo sapiens [3] = species on record: Homo sapiens; test: Inhibition of NF-kappaB in human L428 cells at 50 ug/ml after 2 hrs by luciferase reporter gene assay relative to control; format: cell-based; outline: as §1
Homo sapiens [4] = species on record: Homo sapiens; test: Inhibition of NF-kappaB in human L428 cells at 20 ug/ml after 2 hrs by luciferase reporter gene assay relative to control; format: cell-based; outline: as §1
Homo sapiens [5] = species on record: Homo sapiens; test: Inhibition of NF-kappaB in human L428 cells at 10 ug/ml after 2 hrs by luciferase reporter gene assay relative to control; format: cell-based; outline: as §1
Homo sapiens [6] = species on record: Homo sapiens; test: Inhibition of NF-kappaB in human L428 cells at 40 ug/ml after 2 hrs by luciferase reporter gene assay relative to control; format: cell-based; outline: as §1
L-428 [7] = test: Inhibition of NFkappaB p65 subunit expression in cytosolic fractions of human L428 cells after 2 hrs by Western method; format: functional, cell-based
Outline: (§2)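 10 x 10^6 L428 cells per sample exposed 2 h to various concentrations or DMSO. Cytosolic and nuclear fractions prepared by hypotonic lysis, needle shearing and high-salt nuclear extraction. 40 µg protein (Bradford) run on 10% SDS-PAGE, immunoblotted for p50, p65, RelB; β-actin and Lamin B loading controls; ECL detection. At least three independent experiments.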

L-428 [8] = test: Cytotoxicity against human L428 cells assessed as reduction in cell viability after 48 hrs by XTT assay; format: functional, cell-based; details: for IC50: L-428, 48 h
Outline: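 L428 Hodgkin's lymphoma cells (RPMI 1640; lack IκBα, constitutive NF-κB), 3 x 10^4 per well in 200 µl, treated with graded concentrations for 48 h at 37 °C in triplicate. XTT added for 4 h at 37 °C, absorbance read at 450 nm. Control = 100% survival; mean and SD of three independent experiments.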

L-428 [9] = test: Inhibition of RelB protein expression in cytosolic fractions of human L428 cells at 10 to 40 ug/ml after 2 hrs by Western method; format: functional, cell-based; outline: as §2
L-428 [10] = test: Inhibition of NFkappaB p65 subunit expression in nuclear fractions of human L428 cells after 2 hrs by Western method; format: functional, cell-based; outline: as §2
[11] = target: Transcription factor p65 (Homo sapiens) (UniProt Q04206); test: Inhibition of NFkappaB p65 subunit in human L428 cells assessed as depletion of p65 subunit from nucleus after 2 hrs by DAPI staining based confocal microscopic method; format: cell-based
Outline: (§3)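 L428 cells incubated 2 h at 37 °C with compound at 10 or 30 μg/ml, cytocentrifuged (900 rpm, 5 min), fixed in 8% formalin 20 min. Separate staining with anti-p65 or anti-p50 plus fluorescent secondary antibodies; nuclei stained with DAPI. Nuclear localization imaged by confocal microscopy.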

L-428 [12] = test: Inhibition of RelB protein expression in nuclear fractions of human L428 cells at 10 to 40 ug/ml after 2 hrs by Western method; format: functional, cell-based; outline: as §2
A549 [13] = test: Cytotoxicity against human A549 cells assessed as reduction in cell viability after 48 hrs by XTT assay; format: functional, cell-based; details: A549, 48 h
Outline: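 A549 cells (DMEM, 10% heat-inactivated FBS, L-glutamine, Pen-Strep), 3 x 10^4 per well, left 24 h to form monolayer, then exposed to graded concentrations for 48 h in triplicate. XTT added, further 4 h at 37 °C, absorbance at 450 nm. Untreated control = 100% survival; mean and SD of three independent experiments.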

L-428 [14] = test: Inhibition of NFkappaB p50 subunit expression in nuclear fractions of human L428 cells after 2 hrs by Western method; format: functional, cell-based; outline: as §2
A549 [15] = test: Anti-migratory activity against human A549 cells assessed as reduction in wound closure at 5 ug/ml after 48 hrs by wound scratch assay; format: functional, cell-based
Outline: (§4)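 A549 cells seeded in 6-well plates without compound; after monolayer formed (24 h), compound or DMSO vehicle added and monolayer scratched. Wound closure recorded after 48 h; concentrations 2-10 μg/ml. Representative of three independent experiments.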

Homo sapiens [16] = species on record: Homo sapiens; test: Inhibition of NFkappaB p50 subunit in human L428 cells assessed as depletion of […] subunit from nucleus after 2 hrs by DAPI staining based confocal microscopic method; format: cell-based; outline: as §3
L-428 [17] = test: Inhibition of NFkappaB p50 subunit expression in cytosolic fractions of human L428 cells after 2 hrs by Western method; format: functional, cell-based; outline: as §2
Homo sapiens [18] = species on record: Homo sapiens; test: Inhibition of IL-1beta-induced NFkappaB activation in human OA chondrocytes at 100 ug/ml after 24 hrs by luciferase reporter gene assay relative to control; format: cell-based
Mus musculus = species on record: Mus musculus; test: Inhibition of LPS-induced NFkappaB activation in mouse RAW264.7 cells at 100 ug/ml after 24 hrs by luciferase reporter gene assay relative to control; format: cell-based
L-428 [19] = test: Inhibition of NFkappaB p65 subunit expression in cytosolic fractions of human L428 cells at 10 to 40 ug/ml after 2 hrs by Western method; format: functional, cell-based; outline: as §2
L-428 [20] = test: Inhibition of NFkappaB p50 subunit expression in cytosolic fractions of human L428 cells at 10 to 40 ug/ml after 2 hrs by Western method; format: functional, cell-based; outline: as §2
L-428 [21] = test: Inhibition of NFkappaB p65 subunit expression in nuclear fractions of human L428 cells at 10 to 40 ug/ml after 2 hrs by Western method; format: functional, cell-based; outline: as §2
A549 [22] = test: Anti-migratory activity against human A549 cells assessed as reduction in wound closure at 10 ug/ml after 48 hrs by wound scratch assay; format: functional, cell-based; outline: as §4
L-428 [23] = test: Inhibition of NFkappaB p50 subunit expression in nuclear fractions of human L428 cells at 10 to 40 ug/ml after 2 hrs by Western method; format: functional, cell-based; outline: as §2
L-428 [24] = test: Inhibition of RelB protein expression in cytosolic fractions of human L428 cells at 5 to 30 ug/ml after 2 hrs by Western method; format: functional, cell-based; outline: as §2
L-428 [25] = test: Inhibition of RelB protein expression in nuclear fractions of human L428 cells at 5 to 30 ug/ml after 2 hrs by Western method; format: functional, cell-based; outline: as §2

Transcription factor p65 (Homo sapiens), sequence (Q04206 whole entry): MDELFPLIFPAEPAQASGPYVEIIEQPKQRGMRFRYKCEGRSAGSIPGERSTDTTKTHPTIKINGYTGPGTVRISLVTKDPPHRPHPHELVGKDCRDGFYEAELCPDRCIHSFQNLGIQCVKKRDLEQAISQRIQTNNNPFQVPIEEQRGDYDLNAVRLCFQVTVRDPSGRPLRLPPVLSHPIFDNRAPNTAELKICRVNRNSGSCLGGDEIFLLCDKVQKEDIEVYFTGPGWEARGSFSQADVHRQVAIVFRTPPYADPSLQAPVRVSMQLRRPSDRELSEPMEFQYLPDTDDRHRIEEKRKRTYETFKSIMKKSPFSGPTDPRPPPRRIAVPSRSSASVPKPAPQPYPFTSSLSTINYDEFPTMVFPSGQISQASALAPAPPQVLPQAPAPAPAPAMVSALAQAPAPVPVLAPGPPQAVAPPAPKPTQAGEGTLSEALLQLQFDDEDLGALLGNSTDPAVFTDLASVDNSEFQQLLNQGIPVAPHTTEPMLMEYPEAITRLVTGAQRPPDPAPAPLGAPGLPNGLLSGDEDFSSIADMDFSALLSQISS

Compound	inhibition (Homo sapiens [1])	inhibition (Homo sapiens [2])	inhibition (Homo sapiens [3])	inhibition (Homo sapiens [4])	inhibition (Homo sapiens [5])	inhibition (Homo sapiens [6])	other results
O=C(/C=C/C=C/c1ccc(OC2CCCC2)cc1)N1CCCCC1	Dose-dependent effect	63.2%	72.2%	61.7%	57.6%	69.7%	–
CN(C)c1ccc(/C=C/C=C/C=C/C(=O)N2CCCCC2)cc1	Dose-dependent effect	56.8%	59.9%	56.2%	37.2%	57.2%	–
COc1ccc(/C=C/C=C/C(=O)N2CCCCC2)cc1	Dose-dependent effect	77.2%	89.9%	76.3%	69.7%	86.9%	inhibition (L-428 [7]): Dose-dependent effect; Activity (L-428 [8]): Dose-dependent effect; IC50 (L-428 [8]): 16.8 µg/mL (≈ 62.1 µM); inhibition (L-428 [9]): inactive; inhibition (L-428 [10]): Dose-dependent effect; inhibition [11]: Dose-dependent effect; inhibition (L-428 [12]): inactive; IC50 (A549 [13]): 63.2 µg/mL (≈ 233 µM); inhibition (L-428 [14]): Dose-dependent effect; Activity (A549 [15]): Active; inhibition (Homo sapiens [16]): Dose-dependent effect; inhibition (L-428 [17]): Dose-dependent effect
COc1ccc(/C=C/C=C/C(=O)N2CCCCC2)c(OC)c1OC	Dose-dependent effect	59.2%	62.9%	52.9%	39.2%	59.8%	–
COc1ccc(/C=C/C=C/C(=O)N2CCCCC2)cc1OC	Dose-dependent effect	73.9%	80.1%	67.5%	43.4%	78.9%	–
COc1ccc(/C=C/C=C/C=C/C(=O)N2CCCCC2)cc1	Dose-dependent effect	44.8%	51.8%	34%	26.4%	50.7%	–
COc1cc(/C=C/C=C/C(=O)N2CCCCC2)cc(OC)c1OC	Dose-dependent effect	53.1%	59.8%	44.6%	34.1%	56.9%	–
O=C(/C=C/C=C/C=C/c1ccc2c(c1)OCO2)N1CCCCC1	Dose-dependent effect	65.8%	71.2%	56.6%	34%	71%	–
O=C(/C=C/C=C/c1ccc(O)cc1)N1CCCCC1	Dose-dependent effect	89.8%	92.2%	79.6%	68.4%	91.5%	–
O=C(/C=C/C=C/c1ccc2c(c1)OCO2)N1CCCCC1	Dose-dependent effect	85.1%	90.2%	67.5%	67.3%	86.6%	inhibition (Homo sapiens [18]): 90%; inhibition (Mus musculus): 75%
CN(C)c1ccc(/C=C/C=C/C(=O)N2CCCCC2)cc1	Dose-dependent effect	97.3%	97.9%	96.6%	95.5%	97.7%	inhibition (L-428 [19]): inactive; Activity (L-428 [8]): Dose-dependent effect; IC50 (L-428 [8]): 0.39 µg/mL (≈ 1.37 µM); inhibition (L-428 [20]): inactive; inhibition (L-428 [9]): inactive; inhibition (L-428 [21]): inactive; Activity (A549 [22]): Active; inhibition (L-428 [12]): inactive; IC50 (A549 [13]): 69.1 µg/mL (≈ 243 µM); inhibition (L-428 [23]): inactive
CC(=O)Oc1ccc(/C=C/C=C/C(=O)N2CCCCC2)cc1	Dose-dependent effect	75.3%	80.1%	71.4%	70.3%	78.1%	–
O=C(/C=C/C=C/c1ccccc1)N1CCCCC1	Dose-dependent effect	82.2%	88.2%	73.9%	71.9%	85.9%	inhibition (L-428 [7]): Dose-dependent effect; Activity (L-428 [8]): Dose-dependent effect; IC50 (L-428 [8]): 43.2 µg/mL (≈ 179 µM); inhibition (L-428 [10]): Dose-dependent effect; inhibition [11]: Dose-dependent effect; inhibition (L-428 [24]): inactive; inhibition (L-428 [25]): inactive; IC50 (A549 [13]): 57.1 µg/mL (≈ 237 µM); inhibition (L-428 [14]): Dose-dependent effect; Activity (A549 [15]): Active; inhibition (Homo sapiens [16]): Dose-dependent effect; inhibition (L-428 [17]): Dose-dependent effect
